{"data": "Measured values of several laboratories", "target": "G protein-coupled receptor kinase 3 (GRK3, Homo sapiens, UniProt P35626)", "Residues used in one study (P35626 1-688)": "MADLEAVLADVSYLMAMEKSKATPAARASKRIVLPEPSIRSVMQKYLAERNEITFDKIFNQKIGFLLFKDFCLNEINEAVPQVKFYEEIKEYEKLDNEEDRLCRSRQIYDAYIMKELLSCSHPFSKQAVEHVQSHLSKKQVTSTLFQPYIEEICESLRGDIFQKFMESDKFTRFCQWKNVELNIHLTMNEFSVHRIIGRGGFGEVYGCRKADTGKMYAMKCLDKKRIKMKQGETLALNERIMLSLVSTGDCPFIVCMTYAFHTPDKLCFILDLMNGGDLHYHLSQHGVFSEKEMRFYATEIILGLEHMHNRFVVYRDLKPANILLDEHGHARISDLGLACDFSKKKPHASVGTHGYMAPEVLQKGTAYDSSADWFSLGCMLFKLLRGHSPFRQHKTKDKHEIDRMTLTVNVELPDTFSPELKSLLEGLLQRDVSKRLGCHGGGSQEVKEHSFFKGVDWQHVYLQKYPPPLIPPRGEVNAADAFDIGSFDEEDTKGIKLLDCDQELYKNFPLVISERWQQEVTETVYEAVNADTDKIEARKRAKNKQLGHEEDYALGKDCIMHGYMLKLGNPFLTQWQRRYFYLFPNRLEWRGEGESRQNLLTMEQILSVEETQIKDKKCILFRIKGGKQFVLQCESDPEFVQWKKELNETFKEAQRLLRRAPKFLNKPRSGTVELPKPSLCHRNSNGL", "note": "Each line is one published result; the experiments were not run side by side."}
{"Compound": "Cn1c2c(c3ccc(Cl)c(Cl)c31)C(C#N)C1(CCOCC1)NC2=O (centres unmarked)", "read-out": "thermal stability", "method": "DSF", "concentration": "10 µM", "quantity": "ΔTm", "value": "0 °C"}
{"Compound": "COc1cc(Cl)c(C(=O)N[C@@H](CN[C@H]2CC[C@@H](N)CC2)Cc2ccc(C#N)cc2)cc1-c1ccc(CN[C@H](C)c2ccc(C)cc2)o1", "read-out": "enzyme activity", "mode": "inhibitor", "concentration": "1 µM", "quantity": "remaining activity", "value": "99%"}
{"Compound": "O=C1Nc2ccc(Cl)cc2C1=Cc1cc(Cl)c(O)c(Cl)c1", "read-out": "cell-free assay", "concentration": "0.5 µM", "quantity": "remaining signal", "value": "102%"}
{"Compound": "Cc1ccc(C(=O)Nc2ccc(CN3CCN(C)CC3)c(C(F)(F)F)c2)cc1C#Cc1cnc2cccnn12", "read-out": "enzyme activity", "mode": "inhibitor", "concentration": "23.5 nM", "quantity": "remaining activity", "value": "76%"}
{"Compound": "CC(C)(C)c1nc2c(s1)c1nc(N)ncc1c1ccc(NS(=O)(=O)c3c(F)cccc3F)c(F)c12", "read-out": "enzyme activity", "mode": "inhibitor", "method": "radiometric", "concentration": "1 µM", "quantity": "remaining activity", "value": "96%"}
{"Compound": "Cn1c2c(c3ccccc31)C(C#N)C(C)(C)NC2=O (centres unmarked)", "read-out": "thermal stability", "method": "DSF", "concentration": "10 µM", "quantity": "ΔTm", "value": "0.2 °C"}
{"Compound": "O=C(Nc1cnn(-c2csc(C(=O)NC3COC3)c2)c1)Nc1ccccc1Cl", "read-out": "enzyme activity", "mode": "inhibitor", "concentration": "5 µM", "quantity": "remaining activity", "value": "102%"}
{"Compound": "CN1CC(Oc2cnc(C#N)cc2-c2ccn3nc(NC(=O)C4CC4)cc3c2)C1", "read-out": "enzyme activity", "mode": "inhibitor", "concentration": "1 µM", "quantity": "inhibition", "value": "0%"}
{"Compound": "CS(=O)(=O)N1CCCC(NC(=O)[C@H](CCC2CCCCC2)NC(=O)c2ccc(CNc3ncnc4c3nnn4-c3ccccc3)cc2)C1 (some centres unmarked)", "read-out": "cell-free assay", "method": "competition with immobilised ligand", "concentration": "0.1 µM", "quantity": "remaining binding", "value": "100%"}
{"Compound": "CC(C)(O)[C@H]1CC[C@H](Nc2ccc3ncc(-c4cccc(C(F)(F)F)c4)n3n2)CC1", "read-out": "enzyme activity", "mode": "inhibitor", "concentration": "1 µM", "quantity": "remaining activity", "value": "107%"}
{"Compound": "CN(c1ccnc(CNc2nc(Nc3ccc4c(c3)CC(=O)N4)ncc2C(F)(F)F)n1)S(C)(=O)=O", "read-out": "cell-free assay", "method": "competition with immobilised ligand", "concentration": "1 µM", "quantity": "remaining binding", "value": "91%"}
{"Compound": "Cn1c2c(Cl)c(Cl)ccc2c2cn[nH]c(=O)c21", "read-out": "thermal stability", "method": "DSF", "concentration": "10 µM", "quantity": "ΔTm", "value": "0 °C"}
{"Compound": "CNC(=O)c1ccc(Nc2ncc(C(F)(F)F)c(NCc3nccnc3N(C)S(C)(=O)=O)n2)cc1", "read-out": "cell-free assay", "method": "competition with immobilised ligand", "concentration": "0.1 µM", "quantity": "remaining binding", "value": "80%"}
{"Compound": "COc1cc2ncnc(Nc3ccc(Oc4ccccc4)c(C)c3C)c2cc1OC", "read-out": "enzyme activity", "mode": "inhibitor", "concentration": "1 µM", "quantity": "inhibition", "value": "-2%"}
{"Compound": "CS(=O)(=O)N1CCCC(NC(=O)[C@H](CCC2CCCCC2)NC(=O)c2ccc(CNC(=O)c3cnc4ccccn34)cc2)C1 (some centres unmarked)", "read-out": "cell-free assay", "method": "competition with immobilised ligand", "concentration": "0.1 µM", "quantity": "remaining binding", "value": "100%"}
{"Compound": "Cn1c2c(c3ccc(Cl)c(Cl)c31)C(C#N)C(C)(C)NC2=O (centres unmarked)", "read-out": "thermal stability", "method": "DSF", "concentration": "10 µM", "quantity": "ΔTm", "value": "0.6 °C"}
{"Compound": "CCCOc1ccc([C@@H]2[C@@H](C(=O)O)[C@H](c3ccc4c(c3)OCO4)CN2CC(=O)Nc2c(CC)cccc2CC)cc1", "read-out": "cell-free assay", "method": "competition with immobilised ligand", "concentration": "1 µM", "quantity": "remaining binding", "value": "100%"}
{"Compound": "N#CC1c2c([nH]c3c(Cl)c(Cl)ccc23)C(=O)NC12CCCCC2 (racemic)", "read-out": "thermal stability", "method": "DSF", "concentration": "10 µM", "quantity": "ΔTm", "value": "0.7 °C"}
{"Compound": "COc1ccc2cc(OCC3(C(=O)O)CN(C(=O)c4ccc(F)cc4)C3)ccc2c1", "read-out": "cell-free assay", "method": "competition with immobilised ligand", "concentration": "1 µM", "quantity": "remaining binding", "value": "67%"}
{"Compound": "Cn1c2c(c3ccc(Cl)c(Cl)c31)C(C#N)C1(CCNCC1)NC2=O (racemic)", "read-out": "thermal stability", "method": "DSF", "concentration": "10 µM", "quantity": "ΔTm", "value": "1.1 °C"}
